According to ChEMBL document CHEMBL1128270 (J Med Chem, 1995):

How the values were obtained:
[1] = biological target: T1, 5-hydroxytryptamine receptor 1A (Rattus norvegicus, UniProt P19327); experiment: In vitro binding affinity measured on serotonin 5-hydroxytryptamine 1A receptor using [3H]8-OH-DPAT as radioligand.
T1 sequence (P19327 whole entry): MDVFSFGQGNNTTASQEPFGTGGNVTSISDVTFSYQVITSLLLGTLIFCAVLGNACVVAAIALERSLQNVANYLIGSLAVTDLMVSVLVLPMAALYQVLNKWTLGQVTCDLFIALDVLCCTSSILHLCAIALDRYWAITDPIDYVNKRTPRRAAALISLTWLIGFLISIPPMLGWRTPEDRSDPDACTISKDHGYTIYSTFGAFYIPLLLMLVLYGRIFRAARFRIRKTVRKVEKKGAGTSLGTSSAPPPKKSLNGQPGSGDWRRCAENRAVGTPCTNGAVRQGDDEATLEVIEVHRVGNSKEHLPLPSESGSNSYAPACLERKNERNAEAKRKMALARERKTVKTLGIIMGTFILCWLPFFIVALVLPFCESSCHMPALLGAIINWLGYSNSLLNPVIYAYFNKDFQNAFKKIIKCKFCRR

[2] = biological target: Serotonin 2 (5-HT2) receptor (Rattus norvegicus, UniProt P30994+P08909+P14842); experiment: In vitro binding affinity measured on serotonin 5-hydroxytryptamine 2 receptor using [3H]ketanserin as radioligand.; assay type: protein assay
[3] = biological target: T2, Adrenergic receptor alpha-1 (Rattus norvegicus, UniProt P15823+P23944+P43140); experiment: In vitro binding affinity measured on alpha-1 adrenergic receptor using [3H]prazosin as radioligand.; assay type: protein assay
T2 sequence (P15823 whole entry): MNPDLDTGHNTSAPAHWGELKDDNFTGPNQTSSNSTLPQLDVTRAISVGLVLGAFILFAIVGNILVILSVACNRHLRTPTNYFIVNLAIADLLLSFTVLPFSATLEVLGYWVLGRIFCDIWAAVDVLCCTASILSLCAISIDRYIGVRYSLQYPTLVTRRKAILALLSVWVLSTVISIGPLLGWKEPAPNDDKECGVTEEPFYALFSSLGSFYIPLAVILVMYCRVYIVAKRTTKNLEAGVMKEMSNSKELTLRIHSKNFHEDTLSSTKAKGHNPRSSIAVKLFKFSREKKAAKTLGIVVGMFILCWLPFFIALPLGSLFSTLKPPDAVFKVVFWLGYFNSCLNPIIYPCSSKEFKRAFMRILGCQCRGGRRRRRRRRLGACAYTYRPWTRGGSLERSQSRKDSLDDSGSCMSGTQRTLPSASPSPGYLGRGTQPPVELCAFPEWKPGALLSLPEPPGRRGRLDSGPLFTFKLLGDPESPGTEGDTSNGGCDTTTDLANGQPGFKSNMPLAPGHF
T2 sequence (P23944 whole entry): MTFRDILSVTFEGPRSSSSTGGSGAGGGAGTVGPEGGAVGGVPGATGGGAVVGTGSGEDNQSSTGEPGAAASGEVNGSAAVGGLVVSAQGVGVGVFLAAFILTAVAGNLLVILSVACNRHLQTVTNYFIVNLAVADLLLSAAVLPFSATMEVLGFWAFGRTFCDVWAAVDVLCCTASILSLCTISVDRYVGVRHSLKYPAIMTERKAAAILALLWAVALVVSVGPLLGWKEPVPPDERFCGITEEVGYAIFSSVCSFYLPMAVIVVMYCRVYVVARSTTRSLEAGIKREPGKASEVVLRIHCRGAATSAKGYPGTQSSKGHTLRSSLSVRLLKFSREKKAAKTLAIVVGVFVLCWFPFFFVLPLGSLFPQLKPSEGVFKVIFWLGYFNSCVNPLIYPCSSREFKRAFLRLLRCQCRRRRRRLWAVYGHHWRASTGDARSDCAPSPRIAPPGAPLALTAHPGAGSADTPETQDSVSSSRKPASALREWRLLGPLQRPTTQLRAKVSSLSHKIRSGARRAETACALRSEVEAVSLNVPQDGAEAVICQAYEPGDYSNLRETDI
T2 sequence (P43140 whole entry): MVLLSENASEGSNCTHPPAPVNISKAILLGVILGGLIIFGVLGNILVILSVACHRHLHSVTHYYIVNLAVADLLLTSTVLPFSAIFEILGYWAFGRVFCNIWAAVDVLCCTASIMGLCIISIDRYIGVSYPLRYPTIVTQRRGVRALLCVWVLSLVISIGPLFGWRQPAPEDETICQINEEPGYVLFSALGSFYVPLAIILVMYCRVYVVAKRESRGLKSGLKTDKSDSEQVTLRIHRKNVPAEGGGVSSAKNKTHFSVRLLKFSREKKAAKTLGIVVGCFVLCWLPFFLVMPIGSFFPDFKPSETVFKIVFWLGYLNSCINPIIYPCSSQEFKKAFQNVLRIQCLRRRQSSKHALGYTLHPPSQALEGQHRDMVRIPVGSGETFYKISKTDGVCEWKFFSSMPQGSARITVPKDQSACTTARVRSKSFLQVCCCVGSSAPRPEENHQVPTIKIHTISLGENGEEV

D(2) dopamine receptor = D(2) dopamine receptor (Rattus norvegicus, UniProt P61169); experiment: In vitro binding affinity measured on dopamine receptor D2 using [3H]spiroperidol as radioligand.
Sequence of D(2) dopamine receptor (P61169 whole entry): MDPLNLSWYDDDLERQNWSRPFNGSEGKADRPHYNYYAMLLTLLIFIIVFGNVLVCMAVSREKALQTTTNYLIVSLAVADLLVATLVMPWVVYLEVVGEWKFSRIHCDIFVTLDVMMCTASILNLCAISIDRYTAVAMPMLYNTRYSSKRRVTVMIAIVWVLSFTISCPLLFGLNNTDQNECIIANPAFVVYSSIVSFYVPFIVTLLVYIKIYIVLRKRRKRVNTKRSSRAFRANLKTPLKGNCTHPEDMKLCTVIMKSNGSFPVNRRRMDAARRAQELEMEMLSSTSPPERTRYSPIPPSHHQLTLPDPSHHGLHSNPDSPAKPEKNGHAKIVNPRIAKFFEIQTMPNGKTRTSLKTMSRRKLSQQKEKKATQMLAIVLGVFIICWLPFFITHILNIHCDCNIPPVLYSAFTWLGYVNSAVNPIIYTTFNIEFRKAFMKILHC
Summary of the method: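 IC50 came from 7–9 drug concentrations in triplicate, over 2–4 independent experiments, analysed with EBDA. Specific binding exceeded 75% of total.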

[4] = Selectivity ratio of IC50 value against D-2 receptor to that of 5-HT1A receptor.
Summary of the method: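 Ratio of the D-2 IC50 to the 5-HT1A IC50. […] Each IC50 came from 7–9 concentrations in triplicate over 2–4 experiments (EBDA).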

[5] = biological target: Serotonin 1a (5-HT1a) receptor/Adrenergic receptor alpha-1 (Rattus norvegicus) (UniProt P15823+P23944+P43140+P19327); experiment: Selectivity ratio of IC50 value against alpha-1 receptor to that of 5-HT1A receptor.; assay type: protein assay
Summary of the method: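 Ratio of the α1 IC50 to the 5-HT1A IC50 ([3H]-8-OH-DPAT, rat cortex). For α1, male Sprague-Dawley rat cortex membranes were prepared in 50 mM Tris-HCl pH 7.7 with 10 μM pargyline and 0.1% ascorbate.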

Cavia porcellus = species: Cavia porcellus; experiment: Selectivity as the ratio of IC50 value against sigma receptor to that of 5-HT1A receptor.
Summary of the method: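 Ratio of the σ IC50 to the 5-HT1A IC50. For σ, a P2 membrane fraction was prepared from whole male guinea pig brain without cerebellum in 50 mM Tris-HCl pH 7.4. [3H]DTG was 0.90 nM final, incubated 90 min at 25 °C, then filtered and counted. IC50 values came from 7–9 concentrations in triplicate (EBDA).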

Compound	IC50 [1] [nM]	IC50 [2] [nM]	IC50 [3] [nM]	IC50 (D(2) dopamine receptor) [nM]	Selectivity [4]	Selectivity [5]	Selectivity (Cavia porcellus)
COc1ccc2c(c1)C(CCCN1CCN(c3ccccc3OC)CC1)CCC2 (stereo unspecified)	1.5	220	43.2	51.5			
COc1ccc2c(c1)C(CCCCN1CCN(c3ccccc3OC)CC1)=CCC2	1.53	209	15.3	10.6			
COc1cccc2c1CCC/C2=C\CCN1CCN(c2ccccn2)CC1	0.35	417	72.2	150			
COc1cccc2c1CCC=C2CCCN1CCN(c2cccc(C(F)(F)F)c2)CC1	55.9	2370	278	644	12	5	
COc1ccc2c(c1)C(SCCN1CCN(c3ccccc3OC)CC1)CCC2 (stereo unspecified)	5.94	111	116	50.2	8.5	20	20
COc1ccccc1N1CCN(CCCC2CCCc3c(OC)cccc32)CC1 (stereo unspecified)	0.32	358	1.94				
COc1ccccc1N1CCN(CCCCC2CCCc3c(OC)cccc32)CC1 (stereo unspecified)	1.73		78.3	15.4	8.9	45	
COc1ccccc1N1CCN(CC/C=C2\CCCc3c(OC)cccc32)CC1	0.52	667	6	11.3	22	12	100
COc1ccc2c(c1)C(CCCN1CCN(c3ccccc3)CC1)=CCC2	147	119	157	777			
COc1ccccc1N1CCN(CCCC2=CCCc3c(OC)cccc32)CC1	8.8	770	32.3	17.4	2	3.7	3.8
COc1ccccc1N1CCN(CCNC2CCCc3c(OC)cccc32)CC1 (stereo unspecified)	7.01	3340	149	618	88	21	22
COc1ccc2c(c1)C(CCCN1CCN(c3cccc(C(F)(F)F)c3)CC1)CCC2 (stereo unspecified)	88.4	391	2930	1330	15	33	0.99
COc1ccc2c(c1)C(CCCN1CCN(c3ccccc3)CC1)CCC2 (stereo unspecified)	9.24		184	28	3	20	
COc1ccc2c(c1)C(CCCN1CCN(c3cccc(C(F)(F)F)c3)CC1)=CCC2	138	1170	3070	1290	9.4	22	
